# Results published in ChEMBL document CHEMBL1125163, “Evolution of a series of peptidoleukotriene antagonists: synthesis and structure-activity relationships of 1,6-disubstituted indoles and indazoles” (J Med Chem, 1990).
# Legend:
# [1] = pKB value of the compound
# Outline: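 Guinea pig tracheal strips at 37 °C in Krebs buffer. Cumulative LTE4 concentration-response curves were built in log increments, with responses expressed as % of the maximum to 30 µM carbachol. Antagonist was incubated 30 min before the curve, with vehicle on paired controls. EC50 came from linear regression. KB = [antagonist]/(dose ratio − 1) by the Furchgott method. One curve per tissue.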
# [2] = species on record: Cavia porcellus; assay: Percent inhibition of the LTE4- induced contraction of guinea pig tracheal spirals at concentration of 5 uM; type: functional; conditions: Trachea
# Outline: (§1)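 Guinea pig trachea cut into spiral strips, each trachea split into paired sections. Tissue bath at 37 °C in modified Krebs buffer gassed with 95% O2/5% CO2, 2 g resting tension, 60 min stabilization. After reproducible responses to 10 nM LTE4, compound was added for 10 min, then LTE4 challenge repeated. Percent inhibition is the 2nd vs 3rd response, adjusted by subtracting the vehicle-treated paired section. Paired t test, p < 0.05.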
# [3] = Selectivity ratio of the compound; type: functional
# [4] = test system: Cavia porcellus; assay: Percent protection was determined from the time delay to the onset of dyspnea compared to that of control guinea pig at a concentration of 100 uM/kg; type: functional
# Outline: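 Conscious guinea pigs were pretreated ip with indomethacin (10 mg/kg) and propranolol (5 mg/kg). Compound was given orally in poly(ethylene glycol) 60 min before challenge with aerosolized 60 µM LTD4 for up to 5 min. End point was labored abdominal breathing, scored blind. % protection = (drug time − mean control time)/(max aerosol time − mean control time) × 100, with at least two vehicle animals per run.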
# [5] = species on record: Cavia porcellus; assay: Percent inhibition of the LTE4- induced contraction of guinea pig tracheal spirals at the concentration of 0.1 uM; type: functional; conditions: Trachea; outline: as §1
# [6] = species on record: Cavia porcellus; assay: Percent inhibition of the LTE4- induced contraction of guinea pig tracheal spirals at the concentration of 0.5 uM; type: functional; conditions: Trachea; outline: as §1
compound,measurement,setting,value
CCCCCC(=O)Nc1ccc2ccn(Cc3ccc(C(=O)O)cc3OC)c2c1,pKB,[1],6
same,inhibition at 5 µM,[2],70%
same,Selectivity ratio,[3],100
COc1cc(C(=O)O)ccc1Cn1ccc2ccc(NC(=O)OC3CCCC3)cc21,Protection,[4],23%
same,inhibition at 0.1 µM,[5],61%
CCCCOC(=O)Nc1ccc2ccn(Cc3ccc(C(=O)O)cc3OC)c2c1,inhibition at 0.5 µM,[6],54%
